The entries come from a sample that favours hits as a whole.
E-sel inducer = induces E-selectin expression in human endothelial cells; AID 686992; HUVEC E-selectin immunofluorescence imaging; normalized: neutral wells 0, TNF-alpha wells 100; actives 0.37% (n = 260,000); P16581; activation, % at 7.58 µM;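 active = mean E-selectin-positive cell signal at least 10% of the positive control, reached in at least 60% of replicates, without over 20% cell loss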
Target sequence (P16581 whole entry, looked up): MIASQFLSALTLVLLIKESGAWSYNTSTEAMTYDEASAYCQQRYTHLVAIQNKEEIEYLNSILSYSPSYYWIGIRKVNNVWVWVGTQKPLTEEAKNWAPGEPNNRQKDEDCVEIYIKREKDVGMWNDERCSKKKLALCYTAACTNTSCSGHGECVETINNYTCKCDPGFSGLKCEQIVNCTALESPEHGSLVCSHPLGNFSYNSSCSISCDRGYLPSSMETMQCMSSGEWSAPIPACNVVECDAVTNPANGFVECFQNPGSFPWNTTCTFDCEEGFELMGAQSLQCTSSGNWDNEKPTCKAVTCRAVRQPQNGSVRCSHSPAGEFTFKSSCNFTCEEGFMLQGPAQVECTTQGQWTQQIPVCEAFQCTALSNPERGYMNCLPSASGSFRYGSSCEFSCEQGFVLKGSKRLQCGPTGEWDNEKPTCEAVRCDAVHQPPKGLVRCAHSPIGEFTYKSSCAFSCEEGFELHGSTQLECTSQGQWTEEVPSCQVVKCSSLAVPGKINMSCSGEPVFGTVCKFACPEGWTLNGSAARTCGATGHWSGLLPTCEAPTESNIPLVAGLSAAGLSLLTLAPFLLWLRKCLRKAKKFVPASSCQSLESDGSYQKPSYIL
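Material: HUVEC primary endothelial cells; Amount: 3,000 cells per well; Dosing: single concentration; Medium: EGM-2 growth medium on 0.1% gelatin-coated wells; Read-out basis: percent E-selectin-positive cells; Signal: immunofluorescence imaging; Control set: TNF-alpha, DMSO.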
Numbers stand for hits; i = inactive.

SMILES	E-sel inducer
C[C@@H]1CCCCO[C@@H](CN(C)S(=O)(=O)c2ccc(F)cc2)[C@@H](C)CN([C@@H](C)CO)C(=O)c2cc(NC(=O)Nc3ccccc3)ccc2O1	i
COc1cccc(-c2ccc3c(c2)O[C@@H](CN(C)Cc2ccncc2)[C@@H](C)CN([C@H](C)CO)S3(=O)=O)c1	i
C[C@@H]1CN([C@H](C)CO)C(=O)c2cc(C#CCc3ccccc3)cnc2O[C@@H]1CN(C)C(=O)C1CCOCC1	i
Cc1ccccc1NC(=O)c1ccc2nccnc2c1	i
CCCC(=O)N1CC2(CN(C(=O)CC3CC3)C2)c2c(n(C)c3cc(OC)ccc23)[C@H]1CO	i
Cc1noc(C)c1NC(=O)N(C)C[C@H]1Oc2ccc(NS(=O)(=O)c3ccccc3)cc2CC(=O)N([C@H](C)CO)C[C@@H]1C	i
C[C@H]1CN([C@@H](C)CO)C(=O)c2cccc(NC(=O)c3ccc(-c4nccs4)cc3)c2O[C@H]1CN(C)Cc1ccccc1	i
CCn1c(SCC(=O)N(C)C)nc2cc(S(=O)(=O)N3CCCCC3)ccc21	i
CC(=O)Nc1ccc(S(=O)(=O)N2CCN(CC(=O)N3CCOCC3)CC2)cc1	i
C[C@@H]1CN([C@@H](C)CO)C(=O)c2cc(NC(=O)Nc3ccc4c(c3)OCO4)ccc2O[C@H]1CN(C)S(=O)(=O)c1ccc(F)cc1	i
COc1ccc2c3c([nH]c2c1)[C@H](CO)N(C(C)=O)CC31CN(C(C)=O)C1	i
C[C@@H]1CN([C@H](C)CO)C(=O)c2cc(NC(=O)Nc3ccc(F)cc3)ccc2O[C@H]1CN(C)S(=O)(=O)c1cccs1	38.7
C[C@@H]1CN([C@@H](C)CO)C(=O)c2cccc(NC(=O)c3ccc(-c4nccs4)cc3)c2O[C@H]1CN(C)Cc1ccc(Oc2ccccc2)cc1	71
COc1cc(C(=O)NCC(=O)NNC(=O)CN(C)S(=O)(=O)c2ccc(Cl)cc2)cc(OC)c1OC	i
COc1ccccc1CN1CC(C(=O)N(C)Cc2[nH]c3ccccc3c2C)CCC1=O (configuration not stated)	119
C[C@@H]1CN([C@H](C)CO)C(=O)c2cc(NC(=O)Nc3ccc(C(F)(F)F)cc3)ccc2O[C@@H]1CN(C)S(=O)(=O)c1ccc(F)cc1	i
C[C@@H]1CN([C@H](C)CO)C(=O)c2cccc(NC(=O)c3ccc(-c4nccs4)cc3)c2O[C@@H]1CN(C)Cc1ccc(Cl)c(Cl)c1	i
Clc1ccc(/C=N/Nc2ccccn2)cc1	i
CNC(=O)C[C@H]1CC[C@@H]2[C@@H](COc3ccc(NS(=O)(=O)c4ccc(F)cc4)cc3C(=O)N2C)O1	i
CCCC#Cc1ccc2c(c1)O[C@@H](CN(C)C(=O)c1ccccc1)[C@@H](C)CN([C@H](C)CO)S2(=O)=O	96.2
COc1ccc(CNC(=O)c2cc3c(c(-c4cccc(-c5ccc(C#N)cc5)c4)n2)[C@@H](CCO)N([S@](=O)C(C)(C)C)C3)cc1	i
CCOc1cc(N2CCOCC2)c(OCC)cc1NC(=O)c1ccc(OC)cc1	i
CCn1c(SCC(=O)N(C)C2CCCCC2)nc2cc(S(N)(=O)=O)ccc21	i
COc1ccc(NC(=O)CN(C)C(=O)c2ccc(N3CCCCCC3)c([N+](=O)[O-])c2)cc1	i
CCNC(=O)C[C@@H]1CC[C@@H]2[C@H](COc3ccc(NC(=O)c4ccc(F)cc4)cc3C(=O)N2C)O1	i
SMILES	E-sel inducer
Cc1onc(-c2ccccc2Cl)c1C(=O)NCc1ccc2c(c1)cc(C)n2C	i
CC1CCc2nc3ccc(S(=O)(=O)N4CCC(C(=O)NC5CCCC5)CC4)cc3c(C(=O)O)c2C1 (configuration not stated)	93
COc1ccccc1-c1nnc(NC(=O)CSc2nncn2C)s1	37
CC(C)(C)c1cc(CCC(=O)NN)cc(C(C)(C)C)c1O	i
O=C(/C=C/c1ccc(Cl)cc1)NC1CC2CCC1C2 (configuration not stated)	35
COc1ccc(CNC(=O)C[C@H]2C=C[C@@H](NC(=O)c3ccc4c(c3)OCO4)[C@H](CO)O2)cc1	i
O=C(C[C@H]1CC[C@@H]2[C@H](COC[C@H](O)CN2C(=O)c2cnccn2)O1)NCc1ccc(F)cc1	i
O=C(COC(=O)c1ccccc1[N+](=O)[O-])NNC(=O)c1cccs1	i
C[C@@H]1CN([C@H](C)CO)C(=O)c2cc(NC(=O)Cc3cn(C)c4ccccc34)ccc2O[C@@H]1CN(C)Cc1ccc(Cl)c(Cl)c1	i
C[C@@H]1CN([C@H](C)CO)C(=O)c2cccc(NC(=O)Nc3ccc(C(F)(F)F)cc3)c2O[C@H]1CN(C)S(=O)(=O)c1ccccc1	i
C[C@H]1CN([C@@H](C)CO)C(=O)Cc2cc(NC(=O)Nc3ccc(C(F)(F)F)cc3)ccc2O[C@@H]1CN(C)Cc1ccc(C(F)(F)F)cc1	i
C[C@@H]1CN([C@@H](C)CO)S(=O)(=O)c2ccc(C3=CCCCC3)cc2O[C@@H]1CN(C)Cc1ccccn1	i
C[C@H](CO)N1C[C@H](C)[C@H](CN(C)C(=O)Nc2ccccc2)Oc2cc(C#CC3(O)CCCC3)ccc2S1(=O)=O	i
O=C(C[C@@H]1CC[C@@H]2[C@H](COC[C@@H](O)CN2Cc2ccccc2)O1)N[C@H]1CCN(Cc2ccccc2)C1	i
COc1cccc(C(=O)N2C[C@@H]3[C@H](c4ccccc42)[C@H](CO)N3C(=O)NC(C)C)c1	i
O=C([C@H]1[C@H](CO)[C@H]2Cn3c(cccc3=O)[C@@H]1N2C(=O)CC1CC1)N1CCc2ccccc2C1	i
C[C@H]1CN([C@@H](C)CO)C(=O)c2cccc(NC(=O)C3CCCCC3)c2O[C@H]1CN(C)Cc1ccccc1	i
C=CCn1c(SCC(=O)Nc2nc3ccccc3s2)nc(O)c(CC)c1=O	32.9
C[C@H](CO)N1C[C@H](C)[C@@H](CN(C)C(=O)Nc2cccc3ccccc23)Oc2ccc(NC(=O)Cc3ccccc3)cc2C1=O	i
C[C@H]1CN([C@@H](C)CO)C(=O)c2cc(NS(C)(=O)=O)ccc2O[C@H]1CN(C)S(=O)(=O)c1cn(C)cn1	i
C[C@H](CO)N1C[C@H](C)[C@H](CN(C)S(=O)(=O)c2cn(C)cn2)OCCCC[C@H](C)Oc2ccc(NS(=O)(=O)c3cn(C)cn3)cc2C1=O	i
COc1ccc(NC(=O)N(C)C[C@@H]2Oc3c(NS(=O)(=O)c4ccc(Cl)cc4)cccc3C(=O)N([C@@H](C)CO)C[C@@H]2C)cc1	i
C[n+]1c(-c2ccccc2)cc2c(=Cc3ccccc3)c3ccccc3n21	220.4
C[C@H]1CN([C@@H](C)CO)C(=O)c2cccc(NC(=O)c3ccncc3)c2O[C@@H]1CN(C)Cc1ccc(C(=O)Nc2ccccc2N)cc1	58
O=C(C[C@@H]1C[C@H]2c3cc(NC(=O)c4cccnc4)ccc3O[C@H]2[C@@H](CO)O1)NC1CCCCC1	i
SMILES	E-sel inducer
Cc1cccc(-c2ncc(S(=O)(=O)C(C)(C)C)c(N)n2)c1	i
COc1ccc2c3c(n(C)c2c1)[C@@H](CO)N(S(C)(=O)=O)CC31CN(C(=O)c2ccccn2)C1	i
C[C@@H]1CN([C@H](C)CO)C(=O)c2cc(NC(=O)Cc3cn(C)c4ccccc34)ccc2O[C@H]1CN(C)Cc1ccc(Cl)c(Cl)c1	51
Cc1ccc(S(=O)(=O)Nc2ccc3c(c2)C(=O)N([C@@H](C)CO)C[C@H](C)[C@H](CN(C)C(=O)NC2CCCCC2)OCCCC[C@@H](C)O3)cc1	i
CO[C@H]1CN(C)C(=O)c2cc(NC(=O)Nc3ccccc3F)ccc2OC[C@@H](C)NC[C@H]1C	i
Cc1noc(C)c1NC(=O)Nc1cccc2c1O[C@@H](CN(C)Cc1ccc(C(F)(F)F)cc1)[C@H](C)CN([C@@H](C)CO)C2=O	252.1
C[C@H](CO)N1C[C@H](C)[C@H](CN(C)C(=O)c2ccncc2)Oc2ncc(C#C[C@@H](C)O)cc2C1=O	i
